Laboratory results from ChEMBL document CHEMBL3853298, “Total synthesis and in vitro bioevaluation of clavaminols A, C, H & deacetyl clavaminol H as potential chemotherapeutic and antibiofilm agents” (Eur J Med Chem, 2016).
Converted amounts (≈) assume the structure as drawn. The source made the active and inactive calls. No cut-off for these calls is given here.

How the values were obtained:
Bacillus subtilis [1] = test: Antibiofilm activity against Bacillus subtilis MTCC 121 incubated for 24 hrs under static condition by crystal violet staining-based assay; type: functional
Method in brief: (§1)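 Strains grown overnight in tryptone soy broth with 0.5% glucose. Compound (250 to 0) mixed with inoculum at 5 × 10^5 CFU/mL in polystyrene microtiter plates. Non-adherent cells washed off with PBS; wells stained with 0.1% crystal violet, dye solubilised in 95% ethanol, absorbance read at 540 nm. IC50 for 50% biofilm inhibition taken from dose-response curves. Triplicates, mean ± S.D.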

Escherichia coli [2] = test: Bactericidal activity against Escherichia coli MTCC 739 after 24 hrs; type: functional; conditions: MTCC 739, 24 h
Method in brief: (§2)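 Broth macrodilution in Mueller Hinton broth, compound serially diluted from 150 down to 0. Overnight bacterial culture added to a final 1.5 × 10^8 CFU/mL (0.5 McFarland), 24 h at 37 °C. Suspension then subcultured onto Mueller Hinton agar for 24 h at 37 °C. MBC is the lowest concentration killing the strain. Duplicates.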

Pseudomonas aeruginosa [3] = test: Antibiofilm activity against Pseudomonas aeruginosa MTCC 2453 incubated for 24 hrs under static condition by crystal violet staining-based assay; type: functional; method in brief: as §1
Staphylococcus aureus [4] = test: Antibacterial activity against Staphylococcus aureus MTCC 96 after 24 hrs by well diffusion method; type: functional; conditions: MTCC 96, 24 h
Method in brief: (§3)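 Bacteria spread (0.1 mL suspension) on Mueller-Hinton agar; 6.0 mm wells loaded with compound over a 250 to 0.48 per-well dose range, methanol as negative control. Incubated 24 h at 37 °C. MIC taken as the lowest concentration still giving an inhibition zone. Duplicates, mean reported.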

Micrococcus luteus [5] = test: Antibiofilm activity against Micrococcus luteus MTCC 2470 incubated for 24 hrs under static condition by crystal violet staining-based assay; type: functional; method in brief: as §1
Bacillus subtilis [6] = test: Bactericidal activity against Bacillus subtilis MTCC 121 after 24 hrs; type: functional; conditions: MTCC 121, 24 h; method in brief: as §2
Raoultella planticola [7] = test: Bactericidal activity against Klebsiella planticola MTCC 530 after 24 hrs; type: functional; conditions: MTCC 530, 24 h; method in brief: as §2
Staphylococcus aureus [8] = test: Antibiofilm activity against Staphylococcus aureus MTCC 96 incubated for 24 hrs under static condition by crystal violet staining-based assay; type: functional; method in brief: as §1
Raoultella planticola [9] = test: Antibacterial activity against Klebsiella planticola MTCC 530 after 24 hrs by well diffusion method; type: functional; conditions: MTCC 530, 24 h; method in brief: as §3
Staphylococcus aureus [10] = test: Antibacterial activity against Staphylococcus aureus MLS16 MTCC 2940 after 24 hrs by well diffusion method; type: functional; conditions: MLS16 MTCC 2940, 24 h; method in brief: as §3
Bacillus subtilis [11] = test: Antibacterial activity against Bacillus subtilis MTCC 121 after 24 hrs by well diffusion method; type: functional; conditions: MTCC 121, 24 h; method in brief: as §3
Micrococcus luteus [12] = test: Induction of intracellular ROS accumulation in Micrococcus luteus MTCC 2470 sessile biofilm cells at 0.5 to 4 ug/ml after 24 hrs by DCFH-DA staining-based assay; type: functional, cell-based
Method in brief: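 Intracellular ROS was measured in M. luteus MTCC 2470 biofilms grown in 24-well plates. Mature biofilms were treated and incubated 24 h at 30 °C together with […] DCFH-DA. Well contents were centrifuged at 5000 × g for 10 min. Fluorescence (ex 485/em 535 nm) was read separately for supernatant and for sessile cells resuspended in PBS. Triplicate, mean ± S.D.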

Micrococcus luteus [13] = test: Antibacterial activity against Micrococcus luteus MTCC 2470 after 24 hrs by well diffusion method; type: functional; conditions: MTCC 2470, 24 h; method in brief: as §3
Raoultella planticola [14] = test: Antibiofilm activity against Klebsiella planticola MTCC 530 incubated for 24 hrs under static condition by crystal violet staining-based assay; type: functional; method in brief: as §1
Pseudomonas aeruginosa [15] = test: Antibacterial activity against Pseudomonas aeruginosa MTCC 2453 after 24 hrs by well diffusion method; type: functional; conditions: MTCC 2453, 24 h; method in brief: as §3
Micrococcus luteus [16] = test: Bactericidal activity against Micrococcus luteus MTCC 2470 after 24 hrs; type: functional; conditions: MTCC 2470, 24 h; method in brief: as §2
Staphylococcus aureus [17] = test: Antibiofilm activity against Staphylococcus aureus MLS16 MTCC 2940 incubated for 24 hrs under static condition by crystal violet staining-based assay; type: functional; method in brief: as §1
Escherichia coli [18] = test: Antibacterial activity against Escherichia coli MTCC 739 after 24 hrs by well diffusion method; type: functional; conditions: MTCC 739, 24 h; method in brief: as §3
Pseudomonas aeruginosa [19] = test: Bactericidal activity against Pseudomonas aeruginosa MTCC 2453 after 24 hrs; type: functional; conditions: MTCC 2453, 24 h; method in brief: as §2
Staphylococcus aureus [20] = test: Bactericidal activity against Staphylococcus aureus MLS16 MTCC 2940 after 24 hrs; type: functional; conditions: MLS16 MTCC 2940, 24 h; method in brief: as §2
Escherichia coli [21] = test: Antibiofilm activity against Escherichia coli MTCC 739 incubated for 24 hrs under static condition by crystal violet staining-based assay; type: functional; method in brief: as §1
Staphylococcus aureus [22] = test: Bactericidal activity against Staphylococcus aureus MTCC 96 after 24 hrs; type: functional; conditions: MTCC 96, 24 h; method in brief: as §2

O=C(O)c1cn(C2CC2)c2cc(N3CCNCC3)c(F)cc2c1=O [CIPROFLOXACIN]
IC50 (Bacillus subtilis [1]): 0.7 µg/mL (≈ 2.11 µM)
MBC (Escherichia coli [2]): 0.9 µg/mL (≈ 2.72 µM)
INH (Pseudomonas aeruginosa [3]): 0.7 µg/mL
MIC (Staphylococcus aureus [4]): 0.9 µg/mL (≈ 2.72 µM)
IC50 (Micrococcus luteus [5]): 0.5 µg/mL (≈ 1.51 µM)
MBC (Bacillus subtilis [6]): 1.9 µg/mL (≈ 5.73 µM)
MBC (Raoultella planticola [7]): 0.9 µg/mL (≈ 2.72 µM)
IC50 (Staphylococcus aureus [8]): 0.6 µg/mL (≈ 1.81 µM)
MIC (Raoultella planticola [9]): 0.9 µg/mL (≈ 2.72 µM)
MIC (Staphylococcus aureus [10]): 0.9 µg/mL (≈ 2.72 µM)
MIC (Bacillus subtilis [11]): 0.9 µg/mL (≈ 2.72 µM)
Activity (Micrococcus luteus [12]): Active
MIC (Micrococcus luteus [13]): 0.9 µg/mL (≈ 2.72 µM)
IC50 (Raoultella planticola [14]): 0.6 µg/mL (≈ 1.81 µM)
MIC (Pseudomonas aeruginosa [15]): 0.9 µg/mL (≈ 2.72 µM)
MBC (Micrococcus luteus [16]): 1.9 µg/mL (≈ 5.73 µM)
IC50 (Staphylococcus aureus [17]): 0.4 µg/mL (≈ 1.21 µM)
MIC (Escherichia coli [18]): 0.9 µg/mL (≈ 2.72 µM)
MBC (Pseudomonas aeruginosa [19]): 1.9 µg/mL (≈ 5.73 µM)
MBC (Staphylococcus aureus [20]): 0.9 µg/mL (≈ 2.72 µM)
INH (Escherichia coli [21]): 0.8 µg/mL
MBC (Staphylococcus aureus [22]): 0.9 µg/mL (≈ 2.72 µM)
